pKi: −log10 of the molar value.
What was measured:
D(2) dopamine receptor = D(2) dopamine receptor (Bos taurus, UniProt P20288); experiment: Displacement of [3H]Spiperone from dopamine D2 receptor in bovine caudate nuclei synaptosomal membrane by liquid scintillation spectrometry
Procedure, shortened: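 Membranes (0.7 mg/ml protein) incubated 20 min at 37 °C with 0.2 nM [3H]spiperone and 8–10 test compound concentrations (10^-5–10^-10 M). Ketanserin […] blocks 5-HT2 sites. Nonspecific binding defined with […] (+)-butaclamol. GF/C filtration, scintillation counting. Ki; 3–4 experiments in triplicate.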

[1] = Displacement of [3H]8-OH-DPAT from 5HT1A receptor in bovine hippocampi synaptosomal membrane by liquid scintillation spectrometry; type: tissue-based, Bos taurus, Hippocampus
D(1A) dopamine receptor = D(1A) dopamine receptor (Bos taurus, UniProt Q95136); experiment: Displacement of [3H]SCH23390 from dopamine D1 receptor in bovine caudate nuclei synaptosomal membrane by liquid scintillation spectrometry
Sequence of D(1A) dopamine receptor (Q95136 whole entry): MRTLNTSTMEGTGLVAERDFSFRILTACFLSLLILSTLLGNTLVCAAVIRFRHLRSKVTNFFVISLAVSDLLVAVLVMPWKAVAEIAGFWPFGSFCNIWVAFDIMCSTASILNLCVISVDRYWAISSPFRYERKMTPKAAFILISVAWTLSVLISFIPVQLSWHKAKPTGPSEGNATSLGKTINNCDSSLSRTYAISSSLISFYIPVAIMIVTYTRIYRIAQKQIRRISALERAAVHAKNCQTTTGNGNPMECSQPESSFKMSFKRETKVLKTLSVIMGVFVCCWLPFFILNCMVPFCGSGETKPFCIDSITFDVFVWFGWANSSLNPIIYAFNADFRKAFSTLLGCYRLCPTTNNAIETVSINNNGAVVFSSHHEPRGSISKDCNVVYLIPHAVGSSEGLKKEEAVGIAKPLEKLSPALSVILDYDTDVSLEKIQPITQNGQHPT

Sequence of D(2) dopamine receptor (P20288 whole entry): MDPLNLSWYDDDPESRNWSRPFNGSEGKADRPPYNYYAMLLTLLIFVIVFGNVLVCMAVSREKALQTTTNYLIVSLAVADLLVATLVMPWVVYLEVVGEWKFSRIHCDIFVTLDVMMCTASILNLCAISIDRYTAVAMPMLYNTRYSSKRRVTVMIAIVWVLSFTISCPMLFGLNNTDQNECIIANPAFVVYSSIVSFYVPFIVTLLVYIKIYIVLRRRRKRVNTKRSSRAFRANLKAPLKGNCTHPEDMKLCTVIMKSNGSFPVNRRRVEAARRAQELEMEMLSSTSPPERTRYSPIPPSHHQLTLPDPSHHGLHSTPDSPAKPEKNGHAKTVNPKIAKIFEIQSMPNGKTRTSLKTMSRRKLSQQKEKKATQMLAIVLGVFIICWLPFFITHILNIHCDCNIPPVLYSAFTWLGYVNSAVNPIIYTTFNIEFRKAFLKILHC

Structure (SMILES)	pKi (D(2) dopamine receptor)	pKi [1]	pKi (D(1A) dopamine receptor)
Clc1ccccc1N1CCN(CCc2cc(Cl)c3nc[nH]c3c2)CC1	7.72	7.34	< 6.00
c1cnc(N2CCN(CCc3ccc4nc[nH]c4c3)CC2)nc1	< 6.00	< 6.00	
COc1ccccc1N1CCN(CCc2cc(Br)c3nc[nH]c3c2)CC1	9.25	8.85	< 6.00
Clc1ccccc1N1CCN(CCc2cc(Br)c3nc[nH]c3c2)CC1	7.07	7.05	< 6.00
Clc1cc(CCN2CCN(c3ccccc3)CC2)cc2[nH]cnc12	7.07	7.05	< 6.00
COc1ccccc1N1CCN(CCc2ccc3nc[nH]c3c2)CC1	7.88	7.69	
COc1ccccc1N1CCN(CCc2cc(Cl)c3nc[nH]c3c2)CC1	8.26	8.28	< 6.00
FC(F)(F)c1cccc(N2CCN(CCc3cc(Br)c4nc[nH]c4c3)CC2)c1	8.24	9.85	< 6.00
Clc1cc(CCN2CCN(c3ncccn3)CC2)cc2[nH]cnc12	6.26	6.28	< 6.00
Brc1cc(CCN2CCN(c3ncccn3)CC2)cc2[nH]cnc12	7.57	6.89	< 6.00
Brc1cc(CCN2CCN(c3ccccc3)CC2)cc2[nH]cnc12	7.21	7.62	< 6.00
Clc1ccccc1N1CCN(CCc2ccc3nc[nH]c3c2)CC1	7.22	6.61	
FC(F)(F)c1cccc(N2CCN(CCc3cc(Cl)c4nc[nH]c4c3)CC2)c1	6.70	7.68	< 6.00
FC(F)(F)c1cccc(N2CCN(CCc3ccc4nc[nH]c4c3)CC2)c1	6.56	7.48	< 6.00
c1ccc(N2CCN(CCc3ccc4nc[nH]c4c3)CC2)cc1	6.86	6.71	< 6.00

Reference: ChEMBL document CHEMBL1158167, “Synthesis, binding properties and receptor docking of 4-halo-6-[2-(4-arylpiperazin-1-yl)ethyl]-1H-benzimidazoles, mixed ligands of D2 and 5-HT1A receptors” (Eur J Med Chem, 2008)
